Screens from PubChem BioAssay.
NR2E3 ag-1: activates human NR2E3 receptor; Q9Y5X4; CHO-S Gal4-NCOR/VP16-NR2E3 two-hybrid, luciferase; inhibition of corepressor binding, % at 3.98 µM; 360,000 compounds, 0.35% hits; AID 602229;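 active means inhibition above the mean of all tested compounds plus 3 SD, cut at about 70% in these data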;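 further: 0% = DMSO with NR2E3 transfected cells and 100% = cells lacking NR2E3 construct; higher means lower luciferase signal from less NR2E3 corepressor binding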
Target sequence (Q9Y5X4 whole entry, looked up, the tested form may be a part): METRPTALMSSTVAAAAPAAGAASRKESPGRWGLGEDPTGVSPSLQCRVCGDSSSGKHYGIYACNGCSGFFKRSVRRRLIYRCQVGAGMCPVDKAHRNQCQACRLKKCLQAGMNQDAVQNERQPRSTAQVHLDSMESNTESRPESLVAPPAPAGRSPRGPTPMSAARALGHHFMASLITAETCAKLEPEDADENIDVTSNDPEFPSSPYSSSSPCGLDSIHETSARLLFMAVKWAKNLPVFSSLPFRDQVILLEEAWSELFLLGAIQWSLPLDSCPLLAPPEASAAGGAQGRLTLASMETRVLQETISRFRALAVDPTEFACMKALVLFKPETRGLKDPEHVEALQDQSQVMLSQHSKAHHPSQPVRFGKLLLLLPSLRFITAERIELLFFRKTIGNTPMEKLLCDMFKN
V-ATPase pH: alters yeast V-ATPase proton transport; S. cerevisiae, pHLuorin cytosolic pH fluorescence; response, % at 10 µM; 350,000 compounds, 0.37% hits; AID 504577; in the data active means response mostly above about 7.3%, no sharp cut-off; inactive means mostly below about 5.4%; further: actives read high
NR2E3 ag-2: activates human photoreceptor nuclear receptor NR2E3. inhibition of corepressor binding, % at 4.78 µM. Q9Y5X4. GST-NR2E3/biotin-RetCOR TR-FRET, 1536-well. 320,000 compounds, 0.12% hits;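 active means percent inhibition above the cutoff of mean plus 3 SD of all tested compounds, set per screening campaign, cut at about 20% in these data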;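 further: 0% = DMSO wells and 100% = biotin wells as full block of FRET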
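Test system: GST-NR2E3 and biotin-RetCOR proteins | Quantity: 1.35 nM GST-tagged NR2E3 final | Medium: Tris pH 7.5 | Also added: 7 nM biotin-RetCOR | Dosing: Compound at 4.8 µM, single dose | Timing: 5 h at 4 °C | Detection: Time-resolved FRET | Read-out basis: Percent inhibition | Benchmarks: Biotin wells as high control, 0.6% DMSO wells as low control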
Env fusion inh: blocks HIV Env-driven cell-cell fusion | HeLa-JRFL Env/CEM21 cell fusion, luciferase | inhibition, % at 12.3 µM | 360,000 compounds, 1.1% hits | AID 651610;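 active means mean replicate inhibition score of at least 50 and every replicate individually at or above 50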;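 further: 0% = plate neutral controls and 100% = maraviroc near 300 nM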
FXN GAA850 act: frataxin GAA850 promoter activation | activation, % at 6 µM | 360,000 compounds, 0.56% hits | AID 540364 | HEK293 lucGAA850 FXN promoter luciferase reporter, 24 h; percent of 10 µM SAHA response;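 active means activation above the average of all compounds screened plus 3 SD, cutoff fixed separately per campaign, cut at about 7.5% in these data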;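 further: 0% = DMSO wells and 100% = 10 µM SAHA wells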
GalR3 antag: blocks the human galanin receptor 3; O60755; HEK293 GalR3-CNG cAMP membrane potential fluorescence; galR3 body fused to GalR1 C-terminus; inhibition, % at 3 µM; 360,000 compounds, 0.44% hits; AID 651719;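 active means inhibition above the screen-wide average plus 3 SD, cut at about 13% in these data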;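 further: forskolin and galanin both at EC90 stimulate the cells; cAMP rise reported by CNG channel membrane potential dye signal; 0% = forskolin plus galanin with DMSO and 100% = forskolin alone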
Target sequence (O60755 1-299 limits assumed): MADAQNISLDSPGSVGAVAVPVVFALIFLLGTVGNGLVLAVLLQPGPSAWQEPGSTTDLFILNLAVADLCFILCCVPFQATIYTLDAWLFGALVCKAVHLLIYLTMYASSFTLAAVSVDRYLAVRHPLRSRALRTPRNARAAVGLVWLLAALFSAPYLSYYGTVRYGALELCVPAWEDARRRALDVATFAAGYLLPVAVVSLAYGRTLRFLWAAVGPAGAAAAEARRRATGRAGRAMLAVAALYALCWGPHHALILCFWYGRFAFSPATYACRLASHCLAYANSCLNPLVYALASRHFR
* marks the source's active call; other numbers are inactive results; . = no result shown; ! = a repeat was not active; [ ] = another dose, or the depositor's remark. Rows were chosen to be rich in hits. Some 2.2% of all compounds tested hit in one or more screens of this group.

SMILES	NR2E3 ag-1	V-ATPase pH	NR2E3 ag-2	Env fusion inh	FXN GAA850 act	GalR3 antag
O=C(Nc1cc(Cl)cc(Cl)c1)C(c1ccccc1)N1CCCCC1 (stereo not drawn)	14	-2	0	75*	4	-6
Cc1ccc2c(c1)c(/C=C/c1cc[n+](C)cc1)c(C)n2C	-1	0	.	20	-5	-7
Cc1ccc(NC(=O)[C@@H]2CCCN2S(=O)(=O)c2ccccc2F)cc1S(=O)(=O)N1CCOCC1	-4	3	2	28	3	-5
COCCn1c(SCC(=O)NCCc2ccccc2)nc2c([nH]c3ccccc32)c1=O	-11	1	0	.	2	.
CC(Nc1cc(C)cc(C)c1)=[N+](C)CCNS(=O)(=O)c1ccc(Cl)cc1	0	-4	-3	61*	-1	-4
COc1cccc(S(=O)(=O)N(C)C[C@@H]2OCc3ccccc3-c3c(n(C)c4ccccc34)C(=O)N([C@@H](C)CO)C[C@@H]2C)c1	.	.	.	60*[16.7 µM]	.	.
Cc1sc2ncnc(NCC3(N4CCOCC4)CCCCC3)c2c1C	-8	-4	-3	.	1	12
COc1ccc(N2CCN(C(=O)COC(=O)CCS(=O)(=O)c3ccc(C)cc3)CC2)cc1	3	15*	-5	-8	2	4
O=C(C[C@H]1C[C@H]2c3cc(NS(=O)(=O)c4ccc(F)cc4)ccc3O[C@H]2[C@H](CO)O1)NCc1cccnc1	.	.	.	-30[16.7 µM]	.	.
C[C@H]1CN([C@@H](C)CO)C(=O)Cc2cc(NS(=O)(=O)c3cn(C)cn3)ccc2O[C@H]1CN(C)S(=O)(=O)c1ccc(F)cc1	.	.	.	-75[16.7 µM]	.	.
C[C@@H]1CN([C@@H](C)CO)C(=O)c2cc(NC(=O)C3CCCCC3)ccc2O[C@@H](C)CCCCO[C@@H]1CN(C)Cc1ccccc1	.	.	.	-8[16.7 µM]	.	.
Cc1cc(C(=O)Nc2ccc(Cl)cc2)c2ccccc2n1	-15	-2	1	12	2	-8
O=C(Nc1ccccn1)C(=O)Nc1ccccn1	-107	-1	-1	0	6	-4
C[C@H]1CN([C@@H](C)CO)S(=O)(=O)c2ccc(C3=CCCC3)cc2O[C@H]1CN(C)Cc1ccccc1	.	.	.	57*[16.7 µM]	.	.
CCCCCCSc1cccc(-c2nc3ccc(Cl)cn3c2NCc2ccccc2)c1	-29	1	-2	72*!	1	-1
O=C1[C@H]2[C@@H](c3ccc(F)cc3)N3C(=O)N(c4cccc(Cl)c4)C(=O)[C@@]3(Cc3ccc(Cl)cc3)[C@H]2C(=O)N1C1CCCCC1	7	3	-2	99*	0	-2
COc1ccc(CNC(=O)C[C@@H]2C=C[C@H](NC(=O)c3ccc4c(c3)OCO4)[C@@H](CO)O2)cc1	.	.	.	-3[16.7 µM]	.	.
C[C@H](CO)N1C[C@H](C)[C@H](CN(C)C(=O)C2CCC2)Oc2ncc(Br)cc2C1=O	.	.	.	2[16.7 µM]	.	.
C[C@@H]1CCCCO[C@@H](CN(C)S(=O)(=O)c2cccs2)[C@H](C)CN([C@@H](C)CO)C(=O)c2cc(NC(=O)C3CCCCC3)ccc2O1	.	.	.	-62[16.7 µM]	.	.
C#CC1(O)CCC2C3CCC4=C(CCC(=O)C4)C3CCC21C (stereo not drawn)	-25	0	.	62*	2	-3
O=C(c1ccc2c(c1)OCO2)N(Cc1ccco1)C1(C(=O)NC2CCCCC2)CCCCC1	-8	-4	0	88*	3	-6
Cc1ccc(-c2nnc(NC(=O)c3ccco3)o2)c(C)c1	-33	0	0	.	2	-1
COCC(=O)Nc1ccc2c(c1)C(=O)N(C)C[C@@H](OC)[C@H](C)CN(C)[C@H](C)CO2	.	.	.	1[16.7 µM]	.	.
Cc1ccc(S(=O)(=O)Nc2ccc3c(c2)C(=O)N([C@@H](C)CO)C[C@@H](C)[C@@H](CN(C)Cc2ccccc2)OCCCC[C@H](C)O3)cc1	.	.	.	-13[16.7 µM]	.	.
C[C@@H]1CN([C@@H](C)CO)C(=O)Cc2cc(NS(=O)(=O)c3ccc(Cl)cc3)ccc2O[C@@H]1CN(C)S(=O)(=O)c1cn(C)cn1	.	.	.	-12[16.7 µM]	.	.
SMILES	NR2E3 ag-1	V-ATPase pH	NR2E3 ag-2	Env fusion inh	FXN GAA850 act	GalR3 antag
CC(C)(C)CC(C)(C)N=C1Nc2cc(Cl)c(Cl)cc2NC12C[C@H]1CCC(=O)N3CC[C@@H](C2)[C@@H]13 (stereo partly drawn)	4	-3	.	58*	-1	-5
Cc1ccc(N(CC(=O)NC2CCCCC2)C(=O)Cn2nnc(-c3ccc(C)o3)n2)cc1	-33	13*	-2	3	1	4
Cc1cc(NC(=O)COc2ccc(F)c(Cl)c2)no1	0	-1	3	65*	2	0
O=C1C=CC(=O)N1c1ccc2c(c1)Cc1cc(F)ccc1-2	-33	17*	.	-3	-1	-3
C[C@@H]1CN([C@H](C)CO)C(=O)c2cc(-c3ccccc3F)cnc2O[C@H]1CN(C)Cc1ccc(F)cc1	.	.	.	11[16.7 µM]	.	.
CCNS(=O)(=O)c1ccc(CCC(=O)N2CCN(c3cccc(Cl)c3)CC2)cc1	-9	1	3	29	2	-7
C[C@H](CO)N1C[C@H](C)[C@H](CN(C)S(=O)(=O)c2ccsc2)OCc2ccccc2-c2ccccc2C1=O	.	.	.	40[16.7 µM]	.	.
Cc1ccc(S(=O)(=O)N(C)C[C@H]2Oc3ccc(NC(=O)Cc4ccccc4)cc3CC(=O)N([C@H](C)CO)C[C@H]2C)cc1	.	.	.	30[16.7 µM]	.	.
NC(=O)c1ccc(N2CCN(c3ccccc3O)CC2)c([N+](=O)[O-])c1	16	-1	-5	-4	-2	-2
Cc1noc(C)c1S(=O)(=O)N(C)C[C@@H]1OCCCC[C@@H](C)Oc2ccc(NC(=O)Nc3ccc(C(F)(F)F)cc3)cc2C(=O)N([C@H](C)CO)C[C@H]1C	.	.	.	83*[16.7 µM]	.	.
CC(C)CC#Cc1ccc2c(c1)O[C@@H](CN(C)S(=O)(=O)c1cccc(F)c1)[C@@H](C)CN([C@H](C)CO)S2(=O)=O	.	.	.	68*[16.7 µM]	.	.
O=C(Nc1nc2cc3c(cc2s1)OCCO3)c1ccco1	-42	0	1	58*	-9	-1
CN(C)CC(=O)Nc1ccc2c(c1)[C@@H]1C[C@H](CC(=O)NC3CCCC3)O[C@H](CO)[C@@H]1O2	.	.	.	22[16.7 µM]	.	.
C[C@@H]1CN([C@@H](C)CO)C(=O)Cc2cc(NS(=O)(=O)c3ccc(Cl)cc3)ccc2O[C@H]1CN(C)Cc1ccc(Cl)c(Cl)c1	.	.	.	83*[16.7 µM]	.	.
COc1ccccc1CNC(=O)C[C@@H]1CC[C@@H](NC(=O)CC2CC2)[C@H](CO)O1	.	.	.	-8[16.7 µM]	.	.
C[C@H]1CN([C@@H](C)CO)C(=O)c2cc(C#CC3CCCC3)cnc2O[C@@H]1CN(C)C(=O)C1CCCCC1	.	.	.	22[16.7 µM]	.	.
